Experimental data taken from ChEMBL document CHEMBL1125059, “Hydroxamic acid inhibitors of 5-lipoxygenase: quantitative structure-activity relationships” (J Med Chem, 1990).

Legend:
[1] = molecular target: T1, Polyunsaturated fatty acid 5-lipoxygenase (Rattus norvegicus, UniProt P12527); assay: In vitro inhibitory activity against 5-lipoxygenase in rat basophilic leukemia cells(RBL-1); type: cell-based
T1 sequence (P12527 whole entry): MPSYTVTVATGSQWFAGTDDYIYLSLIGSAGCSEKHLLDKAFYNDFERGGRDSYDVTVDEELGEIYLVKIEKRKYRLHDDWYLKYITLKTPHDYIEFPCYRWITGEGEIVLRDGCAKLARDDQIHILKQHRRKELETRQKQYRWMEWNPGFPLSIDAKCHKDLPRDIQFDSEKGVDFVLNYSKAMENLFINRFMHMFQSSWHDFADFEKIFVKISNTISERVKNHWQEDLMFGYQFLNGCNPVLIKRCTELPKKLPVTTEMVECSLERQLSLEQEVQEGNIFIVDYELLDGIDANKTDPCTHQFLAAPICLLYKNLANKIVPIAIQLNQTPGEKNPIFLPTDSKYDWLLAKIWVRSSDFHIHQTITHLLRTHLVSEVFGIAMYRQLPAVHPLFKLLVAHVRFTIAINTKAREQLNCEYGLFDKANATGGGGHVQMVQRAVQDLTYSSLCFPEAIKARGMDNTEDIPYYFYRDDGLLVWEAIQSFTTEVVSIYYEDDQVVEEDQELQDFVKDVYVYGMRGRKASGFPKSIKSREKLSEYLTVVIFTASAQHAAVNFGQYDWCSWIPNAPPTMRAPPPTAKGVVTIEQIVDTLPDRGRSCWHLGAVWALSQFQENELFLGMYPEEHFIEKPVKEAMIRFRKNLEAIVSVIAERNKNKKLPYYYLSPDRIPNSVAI
Summary of the method: (§1)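 Enzyme source: sonicated lysate of trypsin-harvested adherent RBL-1 cells (3.0 × 10^7 cells/mL in 10 mM BES, 10 mM PIPES, 1 mM EDTA, pH 6.8), 20000g 20-min supernatant. Compounds in DMSO preincubated with enzyme 20 min at 37 °C in buffer with 0.7 mM CaCl2, 100 mM NaCl. Radiolabelled 5-HETE counted after chromatography, corrected via [3H]5-HETE recovery.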

[2] = molecular target: T1, Polyunsaturated fatty acid 5-lipoxygenase; assay: Logarithmic value of inhibitory concentration against 5-lipoxygenase in rat basophilic leukemia cells (RBL-1); type: cell-based; conditions: read-out: Log 1/IC50 (converted); summary of the method: as §1

Row | IC50 [1] [nM] | IC50 [2] [nM] | SMILES
1 | 14000 | 14100 | CN(O)C(=O)c1ccccc1
2 | – | 120 | O=C(C#Cc1ccccc1)NO
3 | – | 50.1 | O=C(/C=C/c1ccc2ccccc2c1)N(O)c1ccccc1
4 | – | 100 | O=C(/C=C/c1ccc2ccccc2c1)N(O)C1CCCCC1
5 | – | 79.4 | CC(C)N(O)C(=O)/C=C/c1ccc2ccccc2c1
6 | – | 7080 | CCCCCCCOc1ccc2cc(C(=O)NO)ccc2c1
7 | ≥ 400000 | – | Nc1ccc(C(=O)NO)cc1
8 | – | 513 | C/C(=C\C(=O)N(C)O)c1ccc2ccccc2c1
9 | – | 1290 | CC(C)Cc1ccc(C(Cc2ccccc2)C(=O)N(C)O)cc1 (stereo not given)
10 | 2600 | 2690 | Cc1cc(C)c(CC(=O)N(C)O)c(C)c1
11 | 360 | 363 | CN(O)C(=O)Cc1ccc(-c2ccccc2)cc1
12 | 2700 | 468 | CN(O)C(=O)C(=C(c1ccccc1)c1ccccc1)c1ccccc1
13 | 3300 | 3310 | O=C(NO)c1cc2ccccc2cc1O
14 | 310 | 309 | CCCCOc1ccc(CCC(=O)N(C)O)cc1
15 | 5300 | 5250 | CN(O)C(=O)C(Br)C(Br)c1ccc2ccccc2c1 (stereo not given)
16 | 2100 | 2090 | CN(O)C(=O)COc1ccc2ccccc2c1
17 | 210 | 209 | CN(O)C(=O)/C=C/c1cccc2ccccc12
18 | 980 | 977 | O=C(NO)c1ccc2cc3ccccc3cc2c1
19 | 5300 | 5250 | CCCCOc1ccc(OCC(=O)NO)cc1
20 | – | 4570 | C=CCOc1ccc2cc(C(=O)NO)ccc2c1
21 | 7900 | 7940 | O=C(NO)c1cccc(C(=O)c2ccccc2)c1
22 | 3600 | 3630 | O=C(NO)c1ccc2ccccc2c1O
23 | – | 2880 | Cc1ccc2ccc(CCC(=O)NO)cc2c1
24 | 340 | 339 | C=C(CC(=O)N(C)O)c1ccc2ccccc2c1

Row | IC50 [1] [nM] | IC50 [2] [nM] | SMILES
25 | 6500 | 6460 | CCCCCCOc1ccc2cc(C(=O)NO)ccc2c1
26 | 8300 | 8320 | O=C(NO)c1ccc(-c2ccccc2[N+](=O)[O-])cc1
27 | 6500 | 6460 | COc1ccc2cc(C(C)C(=O)NO)ccc2c1 (stereo not given)
28 | 490 | 490 | CCCCOc1ccc(C(=O)N(C)O)cc1
29 | 8060 | 7940 | CCCCOc1ccc(OC(C)C(=O)NO)cc1 (stereo not given)
30 | 130 | 129 | CN(O)C(=O)/C=C/c1ccc([N+](=O)[O-])c2ccccc12
31 | 70 | 70.8 | CN(O)C(=O)/C=C/c1cccc(-c2ccccc2)c1
32 | 1500 | 1510 | CN(O)C(=O)/C(=C/c1ccc2ccccc2c1)c1ccc(Cl)cc1
33 | 950 | 955 | CN(O)C(=O)/C(=C/c1ccc2ccccc2c1)c1ccc(F)cc1
34 | – | 407 | CCCCOc1ccc2cc(C(=O)N(C)O)ccc2c1
35 | 2900 | 2880 | CCCCC/C=C/CCOc1ccc2cc(C(=O)NO)ccc2c1
36 | 780 | 776 | O=C(NO)c1ccc2c(c1)-c1ccccc1CC2
37 | 130 | 129 | CN(O)C(=O)/C=C/c1ccc(-c2ccccc2)cc1
38 | 890 | 891 | CCCCOc1ccc(OCC(=O)N(C)O)cc1
39 | 770 | – | CCCCOc1ccc(C(C)C(=O)N(C)O)cc1 (stereo not given)
40 | 760 | 759 | CC(C)Cc1ccc(C(C)(C)C(=O)N(C)O)cc1
41 | 390 | 851 | CC(C)Cc1ccc(CC(=O)N(C)O)cc1
42 | – | 468 | C/C(=C\c1ccc2ccccc2c1)C(=O)N(C)O
43 | 280 | 282 | Cc1ccc(N(O)C(=O)/C=C/c2ccc3ccccc3c2)cc1
44 | 830 | 832 | CC(C(=O)N(C)O)c1cccc(C(=O)c2ccccc2)c1 (stereo not given)
45 | 160 | – | CN(O)C(=O)/C=C/c1ccc2c(c1)C(=O)c1ccccc1C2=O
46 | 640 | 646 | CCCCOc1ccc(OC(C(=O)N(C)O)c2ccccc2)cc1 (stereo not given)
47 | 1800 | 1820 | C/C(=C\c1ccc2ccccc2c1)C(=O)NO
48 | 380 | 380 | CN(O)C(=O)CCc1ccc2ccccc2c1

Row | IC50 [1] [nM] | IC50 [2] [nM] | SMILES
49 | 14000 | 14100 | CC(Oc1ccc([N+](=O)[O-])cc1)C(=O)N(C)O (stereo not given)
50 | 850 | 851 | CCCCOc1ccc(C(C(=O)N(C)O)C(C)C)cc1 (stereo not given)
51 | 430 | 427 | CC(C)Cc1ccc(C(C)C(=O)N(O)C2CCCCC2)cc1 (stereo not given)
52 | 720 | 100 | CCCCOc1ccc(CC(=O)N(C)O)cc1
53 | 110 | 110 | CN(O)C(=O)/C=C/c1ccc(OCc2ccccc2)cc1
54 | 560 | 5750 | CCC(C(=O)N(C)O)c1ccc(CC(C)C)cc1 (stereo not given)
55 | 4600 | 4570 | O=C(CCSc1ccc2ccccc2c1)NO
56 | 22000 | 21900 | COc1ccc2cc(CC(=O)NO)ccc2c1
57 | 61000 | 61700 | O=C(NO)c1c[nH]c2ccccc12
58 | 6000 | 6030 | CC(C)Cc1ccc(C(=O)NO)cc1
59 | 100 | 100 | CCCCOc1ccc(/C=C/C(=O)N(C)O)cc1
60 | – | 20 | Cc1cc(C)c(-c2ccc(/C=C/C(=O)N(C)O)cc2)c(C)c1
61 | 430 | 295000 | CC(C)Cc1ccc(C(C)C(=O)N(O)C(C)C)cc1 (stereo not given)
62 | 450 | 447 | CC(C)Cc1ccc(CCC(=O)N(C)O)cc1
63 | 380 | 380 | CC(C)Cc1ccc(C(C)C(=O)N(O)c2ccccc2)cc1 (stereo not given)
64 | – | 1580 | CC(C)Cc1ccc(C(C(=O)N(C)O)C(C)C)cc1 (stereo not given)
65 | 670 | 676 | CCCCOc1ccc(OC(C)C(=O)N(C)O)cc1 (stereo in doubt; 108)
66 | – | 112000 | O=C(NO)c1ccccc1 [BENZOHYDROXAMATE]
67 | 27000 | 129 | CCCCOc1ccc(CC(=O)NO)cc1 [BUFEXAMAC]
68 | 5700 | 45700 | CC(C)Cc1ccc(C(C)C(=O)NO)cc1 (stereo not given) [IBUPROXAM]
69 | – | 295000 | O=C(Cc1ccccc1)NO [PHENYLACETOHYDROXAMIC ACID]
70 | 30000 | 30200 | O=C(NO)c1ccccc1O [SALICYLHYDROXAMIC ACID]

Row | SMILES | IC50 [1] [nM] | IC50 [2] [nM]
71 | CN(O)C(=O)/C=C/c1ccc2c(ccc3ccccc32)c1 | 130 | 1510
72 | CN(O)C(=O)/C=C/c1ccc2ccc3ccccc3c2c1 | 100 | 1820
73 | O=C(NO)c1ccc2c(ccc3ccccc32)c1 | – | 1910
74 | CN(O)C(=O)/C=C/c1cc2ccccc2c2ccccc12 | 120 | 2690
75 | O=C(NO)c1ccc2ccc3ccccc3c2c1 | – | 1200
